Source: ChEMBL document CHEMBL2150921, “Synthesis, structure-activity relationships, and docking studies of N-phenylarylformamide derivatives (PAFAs) as non-nucleoside HIV reverse transcriptase inhibitors” (Eur J Med Chem, 2012)

Key:
[1] = tested on: Human immunodeficiency virus 1; experiment: Antiviral activity against wild type HIV1 3B infected in human C8166 cells assessed as protection against virus-induced cytopathic effect after 3 days by syncytium reduction assay; type: functional, organism-based; details: Human immunodeficiency virus 1, 3B, C8166, 72 h
Outline: (§1)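 C8166 cells (4 × 10⁵/mL) infected at MOI 0.06 in presence of graded compound concentrations; AZT and GW678248 as drug controls. After 3 days culture, syncytia (multinucleated giant cells) counted under inverted microscope; EC50 taken as concentration blocking 50% syncytium formation. Mean of at least two separate experiments.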

[2] = target: Human immunodeficiency virus type 1 reverse transcriptase (Human immunodeficiency virus 1, UniProt Q72547); experiment: Inhibition of wild type HIV1 reverse transcriptase activity using poly (rA)/oligo (dT)15 homopolymer template after 1 hr by ELISA
Outline: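 Wild-type RT; oligo(dT) immobilized on plates, poly(rA) template, biotin-11-dUTP incorporation. Reaction: 50 mM Tris-HCl pH 8.3, 3 mM MgCl2, 75 mM KCl, 5 mM DTT, 0.13 mg/mL BSA, […]; 37 °C, 1 h. Detection by streptavidin-alkaline phosphatase and PNPP (30 min, 37 °C), stopped with 0.5 M NaOH.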

[3] = Therapeutic index, ratio of CC50 for human C8166 cells to EC50 for HIV1 A17 harbouring RT K103N/Y181C mutant infected in human C8166 cells; type: cell-based; details: read-out: Ratio CC50/EC50
Outline: (§2)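 CC50 from MTT assay on uninfected C8166 cells (A570/630, dose-response curve, 50% viable cell reduction) divided by EC50 from 3-day syncytium reduction assay in C8166 cells (4 × 10⁵/mL) infected at M.O.I 0.06; syncytia scored microscopically. Values are means of at least two separate experiments.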

[4] = tested on: Human immunodeficiency virus 1; experiment: Antiviral activity against HIV1 A17 harbouring RT K103N/Y181C mutant infected in human C8166 cells assessed as protection against virus-induced cytopathic effect after 3 days by syncytium reduction assay; type: functional, organism-based; details: Human immunodeficiency virus 1, A17, C8166, 72 h
Outline: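 C8166 cells (4 × 10⁵/mL) infected at M.O.I 0.06 in the presence of various compound concentrations; cultured 3 days, syncytia (multinucleated giant cells) scored under inverted microscope; EC50 = concentration blocking syncytia formation by 50%. AZT and GW678248 as drug controls. Mean of at least two separate experiments.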

C8166 = experiment: Cytotoxicity against human C8166 cells assessed as decrease in cell viability by MTT assay; type: functional
Outline: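 Uninfected C8166 cells exposed to compound; viability read by MTT colorimetric assay at A570/630. CC50, the concentration reducing viable cells by 50%, taken from dose-response curve. Mean of at least two separate experiments.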

[5] = Therapeutic index, ratio of CC50 for human C8166 cells to EC50 for wild type HIV1 3B infected in human C8166 cells; type: cell-based; details: C8166 cells infected with wild type HIV1 3B, read-out: Ratio CC50/EC50; outline: as §2
[6] = tested on: Human immunodeficiency virus 2; experiment: Antiviral activity against HIV2 ROD infected in human C8166 cells assessed as protection against virus-induced cytopathic effect after 3 days by syncytium reduction assay; type: functional, organism-based; details: Human immunodeficiency virus 2, ISOLATE ROD, C8166, 72 h; outline: as §1

In the case of `Cc1cc(S(N)(=O)=O)ccc1NC(=O)COc1ccc(Cl)cc1C(=O)c1cc(Cl)cc(C#N)c1`, the EC50 [1] is reported as 0.000103 µM, the IC50 [2] is reported as 0.00269 µM and the selectivity ratio [3] is reported as > 1.37e+06. For the same molecule, the EC50 [4] was 0.00028 µM and the CC50 (C8166) was > 387 µM.

`Cc1cc(S(N)(=O)=O)ccc1NC(=O)COc1ccc(Cl)cc1NC(=O)c1cccc(Cl)c1` gave an EC50 [1] of 0.00319 µM, a selectivity ratio [5] of 18700 and a selectivity ratio [3] of 39.9. For the same molecule, the EC50 [6] was 52.5 µM, the EC50 [4] was 1.49 µM and the CC50 (C8166) was 59.7 µM.

`Cc1cc(S(N)(=O)=O)ccc1NC(=O)COc1ccc(Cl)cc1NC(=O)c1ccccc1` gave an EC50 [1] of 0.00367 µM, a selectivity ratio [5] of 56500 and a selectivity ratio [3] of 130. It also gave an EC50 [6] of 72.1 µM, an EC50 [4] of 1.59 µM and a CC50 (C8166) of 207 µM.

For `Cc1cc(S(N)(=O)=O)ccc1NC(=O)COc1ccc(Cl)cc1NC(=O)c1ccccc1C`, the EC50 [1] was 0.0179 µM, the selectivity ratio [5] was 3750 and the selectivity ratio [3] was 29.4. It also gave an EC50 [6] of 55.5 µM, an EC50 [4] of 2.29 µM and a CC50 (C8166) of 67.3 µM.

For `Cc1cccc(C(=O)Nc2cc(Cl)ccc2OCC(=O)Nc2ccc(S(N)(=O)=O)cc2C)c1`, the EC50 [1] was 0.00146 µM, the selectivity ratio [5] was 36200 and the selectivity ratio [3] was 115. It also gave an EC50 [6] of 29.6 µM, an EC50 [4] of 0.46 µM and a CC50 (C8166) of 52.9 µM.

With `Cc1ccc(C(=O)Nc2cc(Cl)ccc2OCC(=O)Nc2ccc(S(N)(=O)=O)cc2C)cc1` the EC50 [1] was 0.0051 µM, the selectivity ratio [5] was 10600 and the selectivity ratio [3] was 58.2. The EC50 [6] was 57.3 µM, the EC50 [4] was 0.93 µM and the CC50 (C8166) was 54.2 µM.

Work on `Cc1cc(S(N)(=O)=O)ccc1NC(=O)COc1ccc(Cl)cc1NC(=O)c1cccc(F)c1` yielded an EC50 [1] of 0.00353 µM, a selectivity ratio [5] of 68800 and a selectivity ratio [3] of 239. It also gave an EC50 [6] of 186 µM, an EC50 [4] of 1.02 µM and a CC50 (C8166) of 243 µM.

Work on `Cc1cc(S(N)(=O)=O)ccc1NC(=O)COc1ccc(Cl)cc1NC(=O)c1ccccc1[N+](=O)[O-]` yielded an EC50 [1] of 0.0003 µM, a selectivity ratio [5] of 185000 and a selectivity ratio [3] of 188. The EC50 [6] was 11.8 µM, the EC50 [4] was 0.29 µM and the CC50 (C8166) was 54.8 µM.

`Cc1cc(S(N)(=O)=O)ccc1NC(=O)COc1ccc(Cl)cc1NC(=O)c1cccc([N+](=O)[O-])c1` gave an EC50 [1] of 0.00066 µM, a selectivity ratio [5] of 89400 and a selectivity ratio [3] of 128. For the same molecule, the EC50 [6] was 36.1 µM, the EC50 [4] was 0.46 µM and the CC50 (C8166) was 58.8 µM.

With `Cc1cc(S(N)(=O)=O)ccc1NC(=O)COc1ccc(Cl)cc1NC(=O)c1cccc(C(F)(F)F)c1` the EC50 [1] was 1.51 µM, the selectivity ratio [5] was 82 and the selectivity ratio [3] was 2.34. It also gave an EC50 [6] of 81.3 µM, an EC50 [4] of 52.9 µM and a CC50 (C8166) of 124 µM.

Work on `COc1ccc(C(=O)Nc2cc(Cl)ccc2OCC(=O)Nc2ccc(S(N)(=O)=O)cc2C)cc1` yielded an EC50 [1] of 0.204 µM, a selectivity ratio [5] of 340 and a selectivity ratio [3] of 3.85. For the same molecule, the EC50 [6] was 58.8 µM, the EC50 [4] was 18.1 µM and the CC50 (C8166) was 69.5 µM.

For `Cc1ccc(C(=O)Nc2cc(Cl)ccc2OCC(=O)Nc2ccc(S(N)(=O)=O)cc2C)c(C)c1`, the EC50 [1] was 0.00056 µM, the selectivity ratio [5] was 85300 and the selectivity ratio [3] was 543. For the same molecule, the EC50 [6] was 41.4 µM, the EC50 [4] was 0.09 µM and the CC50 (C8166) was 47.6 µM.

Work on `Cc1ccc(C)c(C(=O)Nc2cc(Cl)ccc2OCC(=O)Nc2ccc(S(N)(=O)=O)cc2C)c1` yielded an EC50 [1] of 0.00037 µM, a selectivity ratio [5] of 213000 and a selectivity ratio [3] of 560. It also gave an EC50 [6] of 27.7 µM, an EC50 [4] of 0.14 µM and a CC50 (C8166) of 79.7 µM.

With `Cc1ccc(C(=O)Nc2cc(Cl)ccc2OCC(=O)Nc2ccc(S(N)(=O)=O)cc2C)cc1C` the EC50 [1] was 0.00032 µM, the IC50 [2] was 0.00114 µM and the selectivity ratio [5] was 261000. It also gave a selectivity ratio [3] of 836, an EC50 [6] of 4.37 µM and an EC50 [4] of 0.1 µM. The CC50 (C8166) was 84.1 µM.

`Cc1cc(C)cc(C(=O)Nc2cc(Cl)ccc2OCC(=O)Nc2ccc(S(N)(=O)=O)cc2C)c1` showed an EC50 [1] of 0.00116 µM, a selectivity ratio [5] of 31300 and a selectivity ratio [3] of 110. For the same molecule, the EC50 [6] was 25.9 µM, the EC50 [4] was 0.33 µM and the CC50 (C8166) was 36.5 µM.

For `Cc1cc(S(N)(=O)=O)ccc1NC(=O)COc1ccc(Cl)cc1NC(=O)c1ccc(Cl)cc1Cl`, the EC50 [1] was 0.00297 µM, the selectivity ratio [5] was 20600 and the selectivity ratio [3] was 187. It also gave an EC50 [6] of 14.4 µM, an EC50 [4] of 0.33 µM and a CC50 (C8166) of 61.1 µM.

For `Cc1cc(S(N)(=O)=O)ccc1NC(=O)COc1ccc(Cl)cc1NC(=O)c1cc(Cl)ccc1Cl`, the EC50 [1] was 0.00234 µM, the selectivity ratio [5] was 18000 and the selectivity ratio [3] was 100. It also gave an EC50 [6] of 21.6 µM, an EC50 [4] of 0.42 µM and a CC50 (C8166) of 42.1 µM.

In the case of `Cc1cc(S(N)(=O)=O)ccc1NC(=O)COc1ccc(Cl)cc1NC(=O)c1ccc(Cl)c(Cl)c1`, the EC50 [1] is reported as 0.0514 µM, the selectivity ratio [5] is reported as 3060 and the selectivity ratio [3] is reported as 138. For the same molecule, the EC50 [6] was 55.5 µM, the EC50 [4] was 1.14 µM and the CC50 (C8166) was 158 µM.

Work on `Cc1cc(S(N)(=O)=O)ccc1NC(=O)COc1ccc(Cl)cc1NC(=O)c1cc(Cl)cc(Cl)c1` yielded an EC50 [1] of 0.00027 µM, a selectivity ratio [5] of 271000 and a selectivity ratio [3] of 268. It also gave an EC50 [6] of 18 µM, an EC50 [4] of 0.27 µM and a CC50 (C8166) of 72.4 µM.

With `Cc1cc(S(N)(=O)=O)ccc1NC(=O)COc1ccc(Cl)cc1NC(=O)c1cc(Cl)cc(Br)c1` the EC50 [1] was 3.09 µM, the selectivity ratio [5] was 37 and the selectivity ratio [3] was 4.11. The EC50 [6] was 61.5 µM, the EC50 [4] was 27.8 µM and the CC50 (C8166) was 114 µM.

Molecule `Cc1cc(S(N)(=O)=O)ccc1NC(=O)COc1ccc(Cl)cc1NC(=O)c1cc(Br)cc(Br)c1` has an EC50 [1] of 0.0459 µM, a selectivity ratio [5] of 1950 and a selectivity ratio [3] of 64.7. The EC50 [6] was 56.5 µM, the EC50 [4] was 1.39 µM and the CC50 (C8166) was 89.7 µM.

`Cc1cc(S(N)(=O)=O)ccc1NC(=O)COc1ccc(Cl)cc1NC(=O)c1cc(Cl)cc(C#N)c1` showed an EC50 [1] of 0.00096 µM, an IC50 [2] of 0.00205 µM and a selectivity ratio [5] of 136000. The selectivity ratio [3] was 454, the EC50 [6] was 23.2 µM and the EC50 [4] was 0.29 µM. The CC50 (C8166) was 131 µM.

Work on `Cc1cc(S(N)(=O)=O)ccc1NC(=O)COc1ccc(Cl)cc1NC(=O)/C=C/c1ccccc1` yielded an EC50 [1] of 95.4 µM, a selectivity ratio [5] of 2 and a selectivity ratio [3] of 1.06. The EC50 [6] was 77.5 µM, the EC50 [4] was 154 µM and the CC50 (C8166) was 163 µM.

For `Cc1cc(S(N)(=O)=O)ccc1NC(=O)COc1ccc(Cl)cc1NC(=O)Cc1c(Cl)cccc1Cl`, the EC50 [1] was 249 µM, the selectivity ratio [5] was > 2 and the selectivity ratio [3] was > 1.49. For the same molecule, the EC50 [6] was 160 µM, the EC50 [4] was 241 µM and the CC50 (C8166) was > 359 µM.

In the case of `Cc1cc(S(N)(=O)=O)ccc1NC(=O)COc1ccc(Cl)cc1NC(=O)c1cccc2ccccc12`, the EC50 [1] is reported as 0.109 µM, the selectivity ratio [5] is reported as > 3500 and the selectivity ratio [3] is reported as > 17.7. For the same molecule, the EC50 [6] was 97.7 µM, the EC50 [4] was 21.5 µM and the CC50 (C8166) was > 382 µM.

In the case of `Cc1cc(S(N)(=O)=O)ccc1NC(=O)COc1ccc(Cl)cc1NC(=O)c1ccc2ccccc2c1`, the EC50 [1] is reported as 0.101 µM, the selectivity ratio [5] is reported as 373 and the selectivity ratio [3] is reported as 4.22. It also gave an EC50 [6] of 31.6 µM, an EC50 [4] of 8.91 µM and a CC50 (C8166) of 37.6 µM.

`Cc1cn([C@H]2C[C@H](N=[N+]=[N-])[C@@H](CO)O2)c(=O)[nH]c1=O` [ZIDOVUDINE] gave a selectivity ratio [5] of 422000, a selectivity ratio [3] of 216000 and a CC50 (C8166) of 4910 µM.
